Measurements from ChEMBL document CHEMBL1123184, “Thromboxane synthetase inhibitors and antihypertensive agents. 2. N-[(1H-imidazol-1-yl)alkyl]-1H-isoindole-1,3(2H)-diones and N-[(1H-1,2,4-triazol-1-yl)alkyl]-1H-isoindole-1,3(2H)-diones as unique antihypertensive agents” (J Med Chem, 1986).
pIC50: −log10 of the molar value. Active and inactive are the calls of the source.

Tests used:
Rattus norvegicus [1] = assay: Compound was tested for the antihypertensive activity in rats, after peroral administration of 100 mg/kg for 2 days (no. of rats=2); I=Inactive; assay type: functional, organism-based; set-up: dose 100 mg/kg
Outline: (§1)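 Male 16-week-old Okamoto SHR (mean arterial pressure 170 ± 1.5 mmHg). Compound suspended in 2% preboiled starch (50 mg/mL) and given by gavage at 100 mg/kg, with 0.9% NaCl load 25 mL/kg. Second identical dose without saline 24 h later. Mean arterial pressure read 28 h after first dose. Active: one rat ≤116 mmHg or mean of two ≤122 mmHg.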

[2] = molecular target: T1, Thromboxane-A synthase (Rattus norvegicus) (UniProt P49430); assay: Inhibition of thromboxane formation in platelets at a concentration of 10e-4 M; assay type: functional
T1 sequence (whole entry): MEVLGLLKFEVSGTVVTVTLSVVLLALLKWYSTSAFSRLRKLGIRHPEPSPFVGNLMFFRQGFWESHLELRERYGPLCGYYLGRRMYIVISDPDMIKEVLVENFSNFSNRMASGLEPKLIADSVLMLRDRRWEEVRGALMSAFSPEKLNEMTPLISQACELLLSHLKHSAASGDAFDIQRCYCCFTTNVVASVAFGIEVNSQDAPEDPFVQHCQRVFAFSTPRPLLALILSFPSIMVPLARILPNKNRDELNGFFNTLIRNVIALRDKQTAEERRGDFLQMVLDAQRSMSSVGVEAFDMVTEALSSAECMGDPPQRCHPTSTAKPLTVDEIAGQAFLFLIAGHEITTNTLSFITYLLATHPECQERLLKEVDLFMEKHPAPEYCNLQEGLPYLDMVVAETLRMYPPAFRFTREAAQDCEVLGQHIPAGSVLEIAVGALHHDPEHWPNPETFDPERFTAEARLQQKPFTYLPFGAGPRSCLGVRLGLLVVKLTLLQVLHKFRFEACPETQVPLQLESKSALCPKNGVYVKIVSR
Outline: (§2)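 SHR washed platelets (4.5–6.0 × 10^4/μL, Krebs phosphate pH 7.4) incubated 10 min at 37 °C with compound at 10^-4 M. Reaction stopped with citric acid on ice. TXB2 quantified by RIA, boiled-control blank subtracted, and percent inhibition of TXB2 formation calculated. Number of determinations given per value.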

Thromboxane-A synthase [3] = molecular target: T2, Thromboxane-A synthase (Rattus norvegicus, UniProt P49430); assay: (§3) Compound was tested for the inhibition of thromboxane synthetase
T2 sequence (P49430 whole entry): T1 sequence (whole entry)
Outline: (§4)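 Washed platelets from urethan-anesthetized SHR aged 19–24 weeks, in oxygenated Krebs phosphate buffer pH 7.4 at (4.5–6.0) × 10^4 platelets/μL. Incubated 10 min at 37 °C with compound, stopped with citric acid on ice. TXB2 measured by RIA; boiled-sample blank subtracted. IC50 read from percent inhibition vs log concentration plot; duplicate measurements.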

Rattus norvegicus [4] = assay: Compound was tested for the antihypertensive activity in rats, after peroral administration of 100 mg/kg for 2 days (no. of rats=2); A=Active; assay type: functional, organism-based; set-up: dose 100 mg/kg; outline: as §1
Rattus norvegicus [5] = assay: Compound was tested for the antihypertensive activity in rats, after peroral administration of 100 mg/kg; I=Inactive; assay type: functional, organism-based; set-up: dose 100 mg/kg; outline: as §1
[6] = molecular target: T1, Thromboxane-A synthase (Rattus norvegicus); assay: Inhibition of thromboxane formation (thromboxane synthetase) in platelets at 10e-4 M; assay type: functional; outline: as §2
Rattus norvegicus [7] = assay: Compound was tested for the antihypertensive activity in rats, after peroral administration of 100 mg/kg for 2 days (no. of rats=3); A=Active; assay type: functional, organism-based; set-up: dose 100 mg/kg; outline: as §1
Rattus norvegicus [8] = assay: Compound was tested for the antihypertensive activity in rats, after peroral administration of 100 mg/kg for 2 days (no. of rats=3); I=Inactive; assay type: functional, organism-based; set-up: dose 100 mg/kg; outline: as §1
Thromboxane-A synthase [9] = molecular target: T2, Thromboxane-A synthase; assay: as §3; assay type: functional; outline: as §4
Rattus norvegicus [10] = assay: Compound was tested for the antihypertensive activity in rats, after peroral administration of 100 mg/kg; A=Active; assay type: functional, organism-based; set-up: dose 100 mg/kg; outline: as §1
Rattus norvegicus [11] = assay: Compound was tested for the antihypertensive activity in rats, after peroral administration of 100 mg/kg for 2 days (no. of rats=2); a=Active; assay type: functional, organism-based; set-up: dose 100 mg/kg; outline: as §1
Rattus norvegicus [12] = assay: Compound was tested for the antihypertensive activity in rats, after peroral administration of 100 mg/kg for 2 days (no. of rats=4); I=Inactive; assay type: functional, organism-based; set-up: dose 100 mg/kg; outline: as §1

SMILES: CCc1nccn1CCCCN1C(=O)c2ccccc2C1=O
- Activity (Rattus norvegicus [1]): inactive
- inhibition [2]: 65%

SMILES: O=C1c2ccccc2C(=O)N1CCCCn1ccnc1
- inhibition [2]: 99%
- pIC50 (Thromboxane-A synthase [3]): 5.70
- Activity (Rattus norvegicus [4]): Active

SMILES: O=C1c2ccc(Cl)c(Cl)c2C(=O)N1CCCn1cncn1
- Activity (Rattus norvegicus [5]): inactive
- inhibition [6]: 73%

SMILES: O=C1c2ccccc2C(=O)N1CCn1ccnc1
- inhibition [2]: 20%
- Activity (Rattus norvegicus [4]): Active

SMILES: CC(CCn1ccnc1)N1C(=O)c2ccccc2C1=O (stereo unspecified)
- inhibition [2]: 94%
- Activity (Rattus norvegicus [7]): Active

SMILES: Cc1cn(CCCN2C(=O)c3ccccc3C2=O)cn1
- Activity (Rattus norvegicus [1]): inactive
- inhibition [2]: 68%

SMILES: Cc1cn(CCCCN2C(=O)c3ccccc3C2=O)cn1
- Activity (Rattus norvegicus [8]): inactive
- inhibition [2]: 86%

SMILES: O=C1c2ccccc2C(=O)N1CCCCCn1cncn1
- inhibition [2]: 79%
- Activity (Rattus norvegicus [4]): Active

SMILES: O=C1c2cccc(Br)c2C(=O)N1CCCCCn1ccnc1
- Activity (Rattus norvegicus [5]): inactive
- pIC50 (Thromboxane-A synthase [9]): 6.22
- inhibition [6]: 87%

SMILES: O=C1c2cccc(Cl)c2C(=O)N1CCCn1ccnc1
- Activity (Rattus norvegicus [10]): Active
- inhibition [6]: 92%

SMILES: O=C1c2ccccc2C(=O)N1CCCCCCCCn1ccnc1
- Activity (Rattus norvegicus [5]): inactive
- pIC50 (Thromboxane-A synthase [9]): 6.70
- inhibition [6]: 100%

SMILES: Cc1nccn1CCCN1C(=O)c2ccccc2C1=O
- Activity (Rattus norvegicus [1]): inactive
- inhibition [2]: 36%

SMILES: O=C1c2ccccc2C(=O)N1C/C=C/Cn1ccnc1
- inhibition [2]: 85%
- Activity (Rattus norvegicus [4]): Active

SMILES: O=C1c2ccccc2C(=O)N1CCn1cncn1
- inhibition [2]: 0%
- Activity (Rattus norvegicus [11]): Active

SMILES: O=C1c2ccccc2C(=O)N1CCCCn1ccnc1-c1ccccc1
- Activity (Rattus norvegicus [8]): inactive
- inhibition [2]: 57%

SMILES: Cc1nccn1CCCCN1C(=O)c2ccccc2C1=O
- Activity (Rattus norvegicus [12]): inactive
- inhibition [2]: 22%

SMILES: CC(CCn1ccnc1)N1C(=O)c2cccc(Br)c2C1=O (stereo unspecified)
- Activity (Rattus norvegicus [5]): inactive
- inhibition [6]: 89%

SMILES: O=C1c2cccc(Br)c2C(=O)N1CCCn1cncn1
- Activity (Rattus norvegicus [5]): inactive
- inhibition [6]: 76%

SMILES: O=C1c2cccc(Br)c2C(=O)N1CCCCn1ccnc1
- Activity (Rattus norvegicus [10]): Active
- pIC50 (Thromboxane-A synthase [9]): 6.00
- inhibition [6]: 100%

SMILES: O=C1c2ccccc2C(=O)N1CCCCn1cncn1
- inhibition [2]: 70%

SMILES: O=C1c2ccccc2C(=O)N1CCCCCn1ccnc1
- inhibition [2]: 92%
- pIC50 (Thromboxane-A synthase [3]): 5.22
- Activity (Rattus norvegicus [4]): Active

SMILES: O=C1c2ccccc2C(=O)N1CCCCCCn1ccnc1
- Activity (Rattus norvegicus [10]): Active
- pIC50 (Thromboxane-A synthase [9]): 5.82
- inhibition [6]: 100%

SMILES: Cc1cccc2c1C(=O)N(CCCCn1ccnc1)C2=O
- inhibition [2]: 100%
- pIC50 (Thromboxane-A synthase [3]): 5.70
- Activity (Rattus norvegicus [4]): Active

SMILES: CC(CCn1cncn1)N1C(=O)c2ccccc2C1=O (stereo unspecified)
- Activity (Rattus norvegicus [12]): inactive
- inhibition [2]: 47%

SMILES: O=C1c2ccccc2C(=O)N1CC#CCn1ccnc1
- Activity (Rattus norvegicus [10]): Active
- inhibition [6]: 100%

SMILES: CCc1nccn1CCCN1C(=O)c2ccccc2C1=O
- Activity (Rattus norvegicus [1]): inactive
- inhibition [2]: 0%

SMILES: O=C1c2ccccc2C(=O)N1CCCCCCCCCCn1ccnc1
- Activity (Rattus norvegicus [5]): inactive
- pIC50 (Thromboxane-A synthase [9]): 7.00
- inhibition [6]: 92%

SMILES: O=C1c2ccc(Cl)c(Cl)c2C(=O)N1CCCCn1ccnc1
- Activity (Rattus norvegicus [5]): inactive
- inhibition [6]: 100%

SMILES: O=C1c2ccccc2C(=O)N1CCCn1ccnc1
- inhibition [2]: 94%
- pIC50 (Thromboxane-A synthase [3]): 5.30
- Activity (Rattus norvegicus [4]): Active

SMILES: O=C1c2ccc(Cl)c(Cl)c2C(=O)N1CCCn1ccnc1
- Activity (Rattus norvegicus [5]): inactive
- pIC50 (Thromboxane-A synthase [9]): 6.40
- inhibition [6]: 100%

SMILES: Cc1cccc2c1C(=O)N(CCCn1ccnc1)C2=O
- Activity (Rattus norvegicus [8]): inactive
- inhibition [2]: 100%
- pIC50 (Thromboxane-A synthase [3]): 5.40

SMILES: O=C1c2cccc(Cl)c2C(=O)N1CCCCn1ccnc1
- Activity (Rattus norvegicus [10]): Active
- inhibition [6]: 100%

SMILES: O=C1c2ccccc2C(=O)N1CCCn1cncn1
- inhibition [2]: 64%
- Activity (Rattus norvegicus [4]): Active
